Sampled rows, rich in hits. Any-hit rate of the full collection: about 3.8%.
hERG rescue: compounds protecting human hERG from proarrhythmic drug block; Q12809; CHO-hERG, FluxOR thallium flux, dofetilide IC70 present; activation (rescue from dofetilide block), less the hit threshold, % at 10 µM; 310,000 compounds, 0.51% hits;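 active = activation above the mean of controls blocked by dofetilide plus 5 SD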;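 also: thallium influx through hERG after potassium depolarization seen as dye fluorescence rise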
Target sequence (Q12809 whole entry, looked up): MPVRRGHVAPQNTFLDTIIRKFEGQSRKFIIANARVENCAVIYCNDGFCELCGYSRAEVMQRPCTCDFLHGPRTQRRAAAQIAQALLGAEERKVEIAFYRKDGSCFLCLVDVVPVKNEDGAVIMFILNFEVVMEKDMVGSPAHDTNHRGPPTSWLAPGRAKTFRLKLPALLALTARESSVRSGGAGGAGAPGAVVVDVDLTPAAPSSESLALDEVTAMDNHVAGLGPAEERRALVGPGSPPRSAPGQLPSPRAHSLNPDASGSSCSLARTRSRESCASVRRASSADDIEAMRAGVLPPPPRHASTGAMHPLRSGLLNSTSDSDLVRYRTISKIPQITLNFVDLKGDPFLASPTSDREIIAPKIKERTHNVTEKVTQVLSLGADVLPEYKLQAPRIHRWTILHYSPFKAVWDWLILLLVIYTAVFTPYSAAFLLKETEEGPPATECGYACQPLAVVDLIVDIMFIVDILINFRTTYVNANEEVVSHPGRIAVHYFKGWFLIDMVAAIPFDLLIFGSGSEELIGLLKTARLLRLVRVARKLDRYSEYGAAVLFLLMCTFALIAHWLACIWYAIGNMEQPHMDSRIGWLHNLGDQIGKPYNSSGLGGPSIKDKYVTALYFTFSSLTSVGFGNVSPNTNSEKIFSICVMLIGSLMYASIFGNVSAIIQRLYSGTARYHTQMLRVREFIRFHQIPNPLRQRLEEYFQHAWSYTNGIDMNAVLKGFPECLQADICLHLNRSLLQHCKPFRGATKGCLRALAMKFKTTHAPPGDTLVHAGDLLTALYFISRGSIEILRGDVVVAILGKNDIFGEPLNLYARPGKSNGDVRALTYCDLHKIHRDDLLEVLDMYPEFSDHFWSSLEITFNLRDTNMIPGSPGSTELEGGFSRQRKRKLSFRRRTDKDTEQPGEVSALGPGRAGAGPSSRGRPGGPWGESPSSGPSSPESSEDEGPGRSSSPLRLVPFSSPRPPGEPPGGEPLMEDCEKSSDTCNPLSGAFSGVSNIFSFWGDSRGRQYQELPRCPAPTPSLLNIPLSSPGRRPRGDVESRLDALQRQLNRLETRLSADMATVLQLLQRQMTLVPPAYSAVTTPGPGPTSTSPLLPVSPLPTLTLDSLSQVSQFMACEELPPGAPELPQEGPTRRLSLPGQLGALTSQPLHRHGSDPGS
KCNK9 inh: blocks the human KCNK9 two-pore domain potassium channel. Q9NPC2. 310,000 compounds, 1.2% hits. HEK293 KCNK9, FluxOR thallium flux fluorescence; stronger effect = lower value. B-score at 10 µM;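 active = ratio B-score over 3 SD below the library mean, with starting fluorescence within 5 SD of its mean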;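 also: negative B-score means less thallium flux so channel inhibition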
Kir21 block: Kir2.1 (mouse) channel inhibition. P35561. HEK293-Kir2.1, FluxOR thallium flux fluorescence; stronger effect = lower value. B-score at 10 µM. 310,000 compounds, 0.85% hits. AID 1672;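 active = fluorescence ratio B-score at or below minus 3 SD of library scores, with starting-brightness B-score within 2 SD, cut at about -4.2 in these data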;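 also: channel flux triggered by added potassium and thallium sulfate stimulus; B-score of peak minus minimum fluorescence over baseline after thallium stimulus; more negative B-score means stronger Kir2.1 block with less thallium influx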
KCNQ1 pot: potentiators or activators of human KCNQ1 potassium channel; P51787; CHO-K1 KCNQ1, thallium flux FluxOR fluorescence; stronger effect = higher value; B-score at 10 µM; 310,000 compounds, 0.35% hits; AID 2648;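 active = fluorescence ratio B-score, a plate-corrected score, at least three library SD, with initial intensity B-score within 5 SD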
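assay system = CHO-K1 cells stably expressing KCNQ1 | medium = assay buffer, equal DMSO in all wells | timing = 37 °C overnight plating, 90-min dark dye load, 20-min compound pretreatment | measured by = kinetic FluxOR thallium fluorescence, 10-s 1-Hz baseline, 110-s post-stimulus read | measure = fluorescence change relative to baseline, converted to B score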
KCNK3 block: human KCNK3 channel inhibition, primary screen | CHO-KCNK3 thallium flux, FluxOR fluorescence; stronger effect = lower value | 340,000 compounds, 0.84% hits | B-score at 10 µM | O14649;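 active = B-score under library mean minus 4 SD, starting fluorescence ratio at most library mean plus 5 SD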;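 also: more negative B-score means stronger inhibition of thallium flux through KCNK3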
KCNQ1 inh: blocks the human KCNQ1 potassium channel; CHO-K1 KCNQ1, FluxOR thallium flux fluorescence; stronger effect = higher value; P51787; B-score at 10 µM; 310,000 compounds, 1.3% hits;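 active = compounds whose thallium flux B-score, printed positive for inhibition, exceeds three library SD while starting fluorescence stays within three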;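 also: channel opened by potassium depolarization with thallium stimulus after 20 min compound exposure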
KCNQ1 block val: human KCNQ1 channel inhibition, validation assay; AID 588353; KCNQ1 cell line, FluxOR thallium flux fluorescence; inhibition, % at 10 µM; 1,600 compounds, 93% hits; shares compounds with KCNQ1 inh;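 active = primary screen active, with duplicate mean exceeding buffer control mean plus 3 SD of buffer wells, cut at about 28% in these data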
CHO Tl flux: counter-screen for KCNQ1 inhibitors: effect in parental CHO cells. shares compounds with KCNQ1 inh. parental CHO-K1, FluxOR thallium flux fluorescence ratio; stronger effect = lower value; zero means no signal rise above baseline. fluorescence ratio (Tl flux) at 10 µM. 1,600 compounds, 21% hits. AID 588366;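 active = mean of duplicate thallium-flux fluorescence ratios in parental host cells more than 5 SD below the buffer control mean, cut at about 0.38 in these data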;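 also: ratio is peak minus minimum fluorescence divided by baseline fluorescence; actives read low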
KCNQ1 ephys val: human KCNQ1 inhibition validated by electrophysiology; calls only at 10 µM; shares compounds with KCNQ1 inh; AID 624120; KCNQ1-CHO cells, automated patch clamp current; 490 compounds, 20% hits;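 active = KCNQ1 current drop exceeding 3 SD of negative control wells, seen in both duplicate runs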;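 also: steady state current during a 2 s step from -80 to +40 mV; negative values mean current inhibition and positive values mean potentiation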
KCNQ2 inh: KCNQ1 inhibitor that also blocks rat KCNQ2 channel; inhibition, % at 10 µM; 1,600 compounds, 71% hits; shares compounds with KCNQ1 inh; KCNQ2 cells, FluxOR thallium flux fluorescence; AID 651746;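 active = mean percent inhibition of the KCNQ2 thallium signal more than 5 SD above the buffer-only control wells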;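 also: KCNQ2 expressed in CHO cells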
KCNQ1 KCNE1 spec: human KCNQ1/KCNE1 inhibition in KCNQ1 specificity screen; shares compounds with KCNQ1 inh; KCNQ1/KCNE1 cells, FluxOR thallium flux fluorescence; inhibition, % at 10 µM; 1,600 compounds, 77% hits; AID 652147;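 active = mean percent inhibition of duplicate wells above the buffer-only control mean plus 3 SD of those controls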
Large screens that a line does not name were inactive (follow-up assays come after a bar, where shown).

CC(NC(=S)NC1CCCCC1)c1ccc(C(C)(C)C)cc1 (stereo unspecified)	KCNQ1 inh 8 | KCNQ1 block val 104 | CHO Tl flux inactive | KCNQ1 ephys val inactive | KCNQ2 inh inactive | KCNQ1 KCNE1 spec 77%
Cc1csc(SC(C)C(=O)NCC2CCCO2)n1 (stereo unspecified)	none
CCCn1nnc(NC(=O)Cc2ccccc2)n1	none
CSc1cnnc2ccccc12	none (no result: hERG rescue, KCNK9 inh, Kir21 block, KCNQ1 pot, KCNQ1 inh)
Clc1ccc(-c2cc3ccccc3[nH]2)cc1	KCNQ1 inh 6 | KCNQ1 block val 124 | CHO Tl flux inactive | KCNQ2 inh inactive | KCNQ1 KCNE1 spec 98%
Cc1ccccc1CSCCNC(=S)Nc1ccccc1	KCNQ1 inh 8 | KCNQ1 block val 62 | CHO Tl flux inactive | KCNQ2 inh 82% | KCNQ1 KCNE1 spec 72%
Cc1cccc(NC(=O)/C(C#N)=C\c2cc(C)n(-c3ccc(C(=O)O)cc3)c2C)c1	none
CC(OC(=O)c1cccs1)C(=O)NC1CCCCC1C (stereo unspecified)	none (no result: hERG rescue, KCNK9 inh, Kir21 block, KCNQ1 pot, KCNQ1 inh)
COc1cccc(Nc2nc(NCC3CCCO3)c3ccccc3n2)c1 (stereo unspecified)	Kir21 block -13, KCNQ1 inh 6 | KCNQ1 block val 82 | CHO Tl flux inactive | KCNQ2 inh 105% | KCNQ1 KCNE1 spec 152%
Cc1ccc(CNCC(O)(c2ccc(F)cc2)c2ccc(F)cc2)cc1	none
CCN1CCN(CCNC(=O)c2ccc(/C=C3/Sc4ccccc4N(Cc4cccc(Cl)c4)C3=O)cc2)CC1	Kir21 block -5.1, KCNQ1 inh 14 | KCNQ1 block val 80 | CHO Tl flux 0.34 | KCNQ2 inh 97% | KCNQ1 KCNE1 spec 145%
OC1(c2cccc(C(F)(F)F)c2)CCN(c2ncnc3c2[nH]c2ccccc23)CC1	KCNQ1 inh 7 | KCNQ1 block val 134 | CHO Tl flux 0.37 | KCNQ2 inh 119% | KCNQ1 KCNE1 spec 146%
CCOc1cc(C2C(C(C)=O)=C(O)C(=O)N2CCc2c[nH]c3ccccc23)ccc1O (stereo unspecified)	none
CC1CCN(c2c(NCC3CCC(C(=O)N4CCc5ccccc5C4)CC3)c(=O)c2=O)CC1 (stereo unspecified)	none
COc1cccc(N2CCN(c3ncnc4c3[nH]c3ccccc34)CC2C)c1 (stereo unspecified)	KCNQ1 inh 12 (no result: KCNK3 block) | KCNQ1 block val 142 | CHO Tl flux 0.32 | KCNQ2 inh 124% | KCNQ1 KCNE1 spec active
O=C(Cn1cnc2ccccc21)Nc1ccc(SC(F)F)cc1	KCNQ1 inh 7 | KCNQ1 block val 115 | CHO Tl flux inactive | KCNQ1 ephys val active | KCNQ2 inh 71% | KCNQ1 KCNE1 spec 58%
CC1CN(C(=O)CN2C(=O)NC3(CCCC3)C2=O)C(=Nc2cccc(S(=O)(=O)N(C)C)c2)S1 (stereo unspecified)	none
CCOC(=O)C1=C(N)Oc2ccc3ccccc3c2C1c1cccc(O)c1 (stereo unspecified)	KCNQ1 inh 6 | KCNQ1 block val 116 | CHO Tl flux inactive | KCNQ1 ephys val inactive | KCNQ2 inh 122% | KCNQ1 KCNE1 spec 123%
O=C(c1cnn2c(-c3ccccc3)cc(-c3ccccc3)nc12)N1CCN(Cc2ccccc2)CC1	KCNQ1 inh 7 | KCNQ1 block val 130 | CHO Tl flux 0.31 | KCNQ2 inh 154% | KCNQ1 KCNE1 spec active
CC1=CC(C)(C)N=C(Nc2nc(C)c3cc(C)cc(C)c3n2)N1	KCNQ1 inh 6 | KCNQ1 block val 79 | CHO Tl flux inactive | KCNQ2 inh 70% | KCNQ1 KCNE1 spec 59%
S=C(NCCSCc1ccc(Cl)cc1Cl)Nc1ccccc1	KCNQ1 inh 6 | KCNQ1 block val 48 | CHO Tl flux inactive | KCNQ2 inh 111% | KCNQ1 KCNE1 spec 36%
CC(C)(C)c1ccc(OCCNCc2ccccc2)cc1	none
Cc1occc1-c1nnc(SCC(=O)N2CCOCC2)o1	none
Cc1cc(S(=O)(=O)NCCC2=CCCCC2)ccc1Br	KCNQ1 inh 7 | KCNQ1 block val inactive | CHO Tl flux inactive | KCNQ2 inh 68% | KCNQ1 KCNE1 spec 82%
COc1ccc(-c2[nH]c(-c3ccc(C)cc3)nc2SCC(=O)NC2CCCC2)cc1	none
Cc1ccc(C2(C)NC(=O)N(CC(=O)Nc3c(C)n(C)n(-c4ccccc4)c3=O)C2=O)cc1 (stereo unspecified)	none
COc1ccc(CSCCNC(=S)Nc2ccccc2)cc1Cl	none
N#CC1=C(N)NC(SCc2ccc(Cl)cc2)=C(C#N)C12CCCCC2	KCNQ1 inh 16 | KCNQ1 block val 151 | CHO Tl flux 0.38 | KCNQ2 inh 121% | KCNQ1 KCNE1 spec 185%
NNC(=O)c1nc(-c2cccc(-n3cccc3)c2)no1	none
CC(=O)SCC(C)C(=O)NCc1ccccc1 (stereo unspecified)	none
O=C(Nc1cccc(F)c1)N1CCCC(CNS(=O)(=O)Cc2ccccc2)C1 (stereo unspecified)	none
C=CCn1c(SCc2c(C)noc2C)nc2sc3c(c2c1=O)CCCC3	KCNQ1 inh 7 | KCNQ1 block val 80 | CHO Tl flux inactive | KCNQ2 inh 90% | KCNQ1 KCNE1 spec 146%
CCCCCNC(=O)c1cccc(S(=O)(=O)N2CC3(C)CC2CC(C)(C)C3)c1 (stereo unspecified)	KCNQ1 inh 7 | KCNQ1 block val 86 | CHO Tl flux inactive | KCNQ2 inh inactive | KCNQ1 KCNE1 spec 88%
CCOc1ccc(C(=O)Cc2cc3cccc(OC)c3oc2=O)cc1	none
O=C(Nc1ccc(Cl)cc1)Nc1ccc2c(c1)N1CCN=C1S2	KCNQ1 inh 12 | KCNQ1 block val 106 | CHO Tl flux inactive | KCNQ1 ephys val inactive | KCNQ2 inh 65% | KCNQ1 KCNE1 spec 110%
Cc1ccc2c(c1)c(/C=C/c1cc[n+](C)cc1)c(C)n2C	none
Cc1cc(OCC(=O)Nc2ccncc2)cc(C)c1Br	KCNQ1 inh 8 | KCNQ1 block val 131 | CHO Tl flux inactive | KCNQ1 ephys val inactive | KCNQ2 inh 96% | KCNQ1 KCNE1 spec inactive
